# Assay results: paper PMC4653337 (Pharmacognosy Magazine, 2015)
# “And” between values parts separate entries of the source, which are not always exact repeats. Identical values can stand only once. Counter-ions that a name gives are not always drawn. Like-named read-outs stand apart in the source and are kept apart here.
# What was measured:
# [1] = system: A549 cells; conditions: A549, 48 h treatment; ref 10 (Lee et al.); cited from earlier work
# [2] = system: A549 human lung cancer cell line; assay: Sulforhodamine B; type: cell-based; conditions: read-out: Growth inhibition, IC50
# Procedure, shortened: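 SRB growth assay. A549 cells were grown in RPMI 1640 with 10% FBS, 2% penicillin/streptomycin and 1% amphotericin B, then seeded at 8,000 per well overnight. Cells were exposed 24, 48 or 72 h to graded test compound (0.5% DMSO final; reference drug alongside). Cells were fixed in cold 40% TCA for 1 h at 4°C and stained with 0.4% SRB for 30 min. Dye was solubilised in 10 mM Tris pH 10.5 and read at 492 nm. IC50 came from % inhibition dose-response curves.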
# [3] = system: MRC-5 human lung fibroblast; assay: Sulforhodamine B; type: cell-based; conditions: for IC50: Homo sapiens, read-out: Growth inhibition, IC50
# Procedure, shortened: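 SRB growth assay. MRC-5 fetal lung fibroblasts were grown in MEM with 10% FBS and 1% penicillin/streptomycin at 37°C, 5% CO2, then seeded at 8,000 per well overnight. Cells were exposed 24, 48 or 72 h to graded test compound (0.5% DMSO final). Cells were fixed in cold 40% TCA at 4°C, stained with 0.4% SRB, solubilised in 10 mM Tris pH 10.5 and read at 492 nm. IC50 came from % inhibition versus concentration curves.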
# [4] = system: A549 cells; assay: DNA fragmentation by TUNEL assay; type: cell-based, human; conditions: 72 h, negative control 4.27 ± 0.13%
# [5] = system: A549 cells; assay: Mitochondrial membrane potential assay; type: cell-based, human; conditions: A549, 14, 28, 42 μM, 72 h, dose-dependent
# Procedure, shortened: (§1)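 A549 cells in RPMI 1640 with 10% FBS, 37°C, 5% CO2. Test compound in DMSO, 0.5% DMSO final. Annexin: 2.4 × 10^5 cells/well adhered overnight, 72 h exposure, 1 × 10^5 cells stained with FITC-annexin V and PI, 10,000 events per replicate. JC-1: 72 h, 15 min dye, red aggregate (FL2-A) vs green monomer (FL1-A). Mean ± SEM; at least two runs in triplicate.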
# [6] = Mitochondrial membrane potential assay; type: cell-based, human; conditions: human, A549 cells, Population of viable cells (P5 region, high Δψm), A549, 42 μM, untreated 91.42 ± 0.36%
# Procedure, shortened: as §1
# [7] = system: mice; conditions: cited from earlier work
# [8] = system: benign prostatic hyperplasia (BPH-1) epithelial cell line; conditions: BPH-1, 10 µM and 20 µM for 48 h; cited from earlier work
# [9] = system: A549 cells; assay: Cell cycle analysis; type: cell-based, human; conditions: 72 h; for percentage of cells at S phase: 0 μM 8.94 ± 0.23%
# Procedure, shortened: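 After 72 h of test compound, adherent and floating A549 cells were pooled and fixed in 70% ethanol overnight. Cells were stained 30 min at room temperature with 50 μg/ml PI, 50 μg/ml RNase, 0.1% Triton X-100 and 1 mg/ml sodium citrate (final). DNA content was read by flow cytometry and modelled into sub-G1, G1, S and G2/M fractions. Runs were done at least twice in triplicate; one-way ANOVA/Tukey versus control.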
# [10] = system: A549 cells; assay: Phase contrast microscopy; type: cell-based, human; conditions: A549, 14, 28, 42 μM, 72 h
# [11] = system: A549 cells; assay: Annexin V-FITC/PI staining, flow cytometry; type: cell-based, human; conditions: 72 h; for percentage of early apoptotic cells (Annexin V-FITC+ PI-): negative control 1.42 ± 0.47%; for population of late apoptotic or secondary necrotic cells (Annexin V-FITC+ PI+): negative control 1.80 ± 0.30%
# Procedure, shortened: as §1
# [12] = system: HCT-116 human colon cancer cells; conditions: cited from earlier work
# [13] = system: DNA topoisomerase I (Top 1); conditions: cited from earlier work
# [14] = system: MDA-MB-435 breast cancer cells; conditions: MDA-MB-435, 5–50 µM for 24 h; cited from earlier work
# [15] = system: caspase-9 in A549 cells; assay: Caspase-9 activity; type: cell-based, human; conditions: A549, 12, 24, 48 h; highest RLU at 14 μM at 24 h and 48 h
# [16] = system: breast cancer xenografts; conditions: breast cancer xenografts in nude mice; ref 24 (Monteiro et al.); cited from earlier work
# [17] = system: caspase-8 in A549 cells; assay: Caspase-8 activity; type: cell-based, human; conditions: A549, 12, 24, 48 h; highest RLU at 14 μM at 24 h and 48 h
# [18] = system: caspase-3 in A549 cells; assay: Caspase-3 activity; type: cell-based, human; conditions: A549, 12, 24, 48 h
smiles,measurement,setting,value
"COc1cccc2c1C(=O)c1c(O)c3c(c(O)c1C2=O)C[C@@](O)(C(=O)CO)C[C@@H]3O[C@H]1C[C@H](N)[C@H](O)[C@H](C)O1 [Doxorubicin, Doxorubicin hydrochloride, reference compound]",IC50 (cytotoxic effects on A549),[1],0.5 µg/mL
same,IC50,"[2]; A549, 24 h",2.85 ± 0.2 µM
same,IC50,"[2]; A549, 48 h",0.22 ± 0.03 µM
same,IC50,"[2]; A549, 72 h",0.02 ± 0.02 µM
same,IC50,"[3]; MRC5, 24 h",5.71 ± 0.55 µM
same,IC50,"[3]; MRC5, 48 h",2.01 ± 0.04 µM
same,IC50,"[3]; MRC5, 72 h",1.09 ± 0.1 µM
"COc1cc(O)c(CC=C(C)C)c(O)c1C(=O)/C=C/c1ccc(O)cc1 [Xanthohumol, 2', 4, 4'-trihydroxy-3'-prenyl-6'-methoxychalcone]",percentage of cells with DNA fragmentation,"[4]; A549, 28 μM",34.7 ± 0.30%
same,percentage of cells with DNA fragmentation,"[4]; A549, 42 μM",39.2 ± 0.15%
same,Effect on mitochondrial membrane potential (Δψm),[5],significantly reduced
same,"viability at 72 h, 42 µM",[6],2.88 ± 0.62%
same,Organ function and homeostasis,"[7]; feeding, ref 6 (Dorn et al.)",did not impair organ function and homeostasis
same,Hematological and biochemical blood analyses versus control group,"[7]; oral administration, ref 25 (Vanhoecke et al.)",no difference in hematological and biochemical blood analyses
same,IC50 (cytotoxic effects on A549),[1],4.3 µg/mL
same,Cell cycle effect,[8],S phase arrest
same,IC50,"[2]; A549, 24 h",74.1 ± 1.98 µM
same,IC50,"[2]; A549, 48 h",25.5 ± 0.3 µM
same,IC50,"[2]; A549, 72 h",13.5 ± 0.82 µM
same,percentage of cells at S phase,"[9]; A549, 14 μM",12.34 ± 1.09%
same,percentage of cells at S phase,"[9]; A549, 28 μM",16.43 ± 1.52%
same,percentage of cells at S phase,"[9]; A549, 42 μM",46.95 ± 2.03%
same,Effect on sub G1 population,"[9]; A549, increasing concentration",increased the percentage of cells arrested at sub G1 peak
same,Morphological changes,[10],"atrophy, size shrinkage, decrease in cell number, and detachment of cells"
same,percentage of early apoptotic cells (Annexin V-FITC+ PI-),"[11]; A549, 14 μM",2.72 ± 0.59%
same,population of late apoptotic or secondary necrotic cells (Annexin V-FITC+ PI+),"[11]; A549, 14 μM",4.90 ± 0.85%
same,percentage of early apoptotic cells (Annexin V-FITC+ PI-),"[11]; A549, 28 μM",26.08 ± 1.50%
same,population of late apoptotic or secondary necrotic cells (Annexin V-FITC+ PI+),"[11]; A549, 28 μM",17.05 ± 3.12%
same,percentage of early apoptotic cells (Annexin V-FITC+ PI-),"[11]; A549, 42 μM",34.42 ± 4.41%
same,population of late apoptotic or secondary necrotic cells (Annexin V-FITC+ PI+),"[11]; A549, 42 μM",33.27 ± 3.55%
same,Caspase activation,[12],"Activation of all caspase-3, -8, and -9"
same,Effect on DNA topoisomerase I (Top 1) activity,[13],inhibition of DNA topoisomerase I (Top 1) activity
same,IC50,"[3]; MRC5, 24 h",> 282 µM and > 100 µg/mL
same,IC50,"[3]; MRC5, 48 h",149 ± 4.96 µM
same,IC50,"[3]; MRC5, 72 h",94.4 ± 1.77 µM
same,Toxicity to normal cells (MRC-5) versus cancer cells (A549),"[3]; comparison of IC50 values on MRC-5 and A549, SRB assay",less toxic to normal cells compared to cancer cells
same,Cell cycle effect,[14],S phase arrest
same,Caspase-9 activity (RLU),[15],significantly increased
same,In vivo antitumor effects on isolated tumors,[16],decrease in tumor-surrounding inflammatory cells and a large central necrosis
same,Caspase-8 activity (RLU),[17],significantly increased
same,Caspase-3 activity (RFU),[18],RFU values increased as concentration and treatment time increased
